ChEMBL document CHEMBL4396873, “Discovery of Potent, Selective, and Short-Acting Peptidic V2 Receptor Agonists” (J Med Chem, 2019)
Active and inactive are the calls of the source. The rule behind the calls is not given here. Numbered stars: 1 amine (or outer) side, 2 acyl side, 3 side chain; on linkers, the order of the positions; unused ones are H or OH. Bridge positions count the residues as written; N and C are the ends. Square brackets hold non-standard residues; d marks the D form. Peptide text beside a SMILES is read from it. * marks the point of attachment. Phe(4-Cl) = N[C@@H](Cc1ccc(Cl)cc1)C(=O)O; Phe(4-F) = N[C@@H](Cc1ccc(F)cc1)C(=O)O; Phe(4-Me) = Cc1ccc(C[C@H](N)C(=O)O)cc1; 2Thi = N[C@@H](Cc1cccs1)C(=O)O; X4 = N=C(N)NCCC[C@@H](CO)N*; X2 = N=C(N)NCCC[C@H](CO)N*; hCys = N[C@@H](CCS)C(=O)O; X1 = O=C(CCC[*:2])[*:1]; X3 = O=C(CC[*:2])[*:1]; Mpa = O=C(O)CCS

How the values were obtained:
[1] = target: Vasopressin V2 receptor (Homo sapiens, UniProt P30518); experiment: Agonist activity at recombinant human V2 receptor expressed in HEK293 cells measured after 5 hrs by cAMP response element driven luciferase reporter gene assay; format: functional, cell-based
[2] = target: T1, Oxytocin receptor (Homo sapiens) (UniProt P30559); experiment: Agonist activity at human OTR stably expressed in CHOK1 cells up to 10000 nM by NFAT-luciferase reporter gene assay; format: cell-based
T1 sequence (whole entry): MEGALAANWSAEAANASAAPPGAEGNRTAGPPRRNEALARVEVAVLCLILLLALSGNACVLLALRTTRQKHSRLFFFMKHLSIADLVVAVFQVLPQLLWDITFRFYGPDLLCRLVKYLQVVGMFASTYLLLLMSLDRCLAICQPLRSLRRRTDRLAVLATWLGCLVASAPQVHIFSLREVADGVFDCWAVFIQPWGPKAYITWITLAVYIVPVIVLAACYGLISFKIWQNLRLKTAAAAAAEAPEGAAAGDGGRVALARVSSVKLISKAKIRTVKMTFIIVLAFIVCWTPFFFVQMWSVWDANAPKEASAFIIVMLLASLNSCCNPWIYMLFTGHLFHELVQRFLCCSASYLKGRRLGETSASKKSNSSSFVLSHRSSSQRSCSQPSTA

[3] = Clearance in Sprague-Dawley rat at 0.1 mg/kg, iv administered as cassette dose by LC-MS/MS analysis; format: ADME, organism-based; settings: in vivo
[4] = target: Vasopressin V1a receptor (Homo sapiens, UniProt P37288); experiment: Agonist activity at recombinant human V1a receptor expressed in HEK293 cells up to 1000 nM measured after 5 hrs by luciferase reporter gene assay; format: cell-based; settings: hek293, 5 h
[5] = Protein binding in rat plasma at 200 to 1000 ng/ml measured after 15 mins by UC-LC/MS/MS analysis; format: ADME, cell-free; settings: read-out: PPB (converted)
Method in brief: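 Peptide spiked into rat plasma to final 200-1000 ng/mL, incubated 15 min at 37 °C, ultracentrifuged at 773,000 xg for 30 min at 37 °C; middle-layer sample quantified by LC/MS/MS; binding (%) = (Ci − Cm)/Ci × 100; quadruplicate.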

[6] = Non-renal clearance in nephrectomized Sprague-Dawley rat at 0.1 mg/kg, iv administered as cassette dose by LC-MS/MS analysis; format: ADME, organism-based; settings: in vivo
[7] = target: T2, Oxytocin receptor (Homo sapiens, UniProt P30559); experiment: Agonist activity at human OTR stably expressed in CHOK1 cells by NFAT-luciferase reporter gene assay; format: cell-based
T2 sequence (P30559 whole entry): T1 sequence (whole entry)

Sequence of Vasopressin V1a receptor (P37288 whole entry): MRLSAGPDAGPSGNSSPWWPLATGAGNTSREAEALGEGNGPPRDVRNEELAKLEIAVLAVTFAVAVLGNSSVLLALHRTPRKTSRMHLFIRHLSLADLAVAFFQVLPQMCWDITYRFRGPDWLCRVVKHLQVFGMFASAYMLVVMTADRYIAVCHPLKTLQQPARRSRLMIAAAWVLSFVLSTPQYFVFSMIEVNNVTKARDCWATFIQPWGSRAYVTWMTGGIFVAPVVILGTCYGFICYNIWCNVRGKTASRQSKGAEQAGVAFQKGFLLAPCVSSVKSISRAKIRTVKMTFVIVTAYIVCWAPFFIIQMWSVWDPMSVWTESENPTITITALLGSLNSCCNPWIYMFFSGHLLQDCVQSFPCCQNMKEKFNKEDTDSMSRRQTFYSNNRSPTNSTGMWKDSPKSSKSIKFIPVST
Sequence of Vasopressin V2 receptor (P30518 whole entry): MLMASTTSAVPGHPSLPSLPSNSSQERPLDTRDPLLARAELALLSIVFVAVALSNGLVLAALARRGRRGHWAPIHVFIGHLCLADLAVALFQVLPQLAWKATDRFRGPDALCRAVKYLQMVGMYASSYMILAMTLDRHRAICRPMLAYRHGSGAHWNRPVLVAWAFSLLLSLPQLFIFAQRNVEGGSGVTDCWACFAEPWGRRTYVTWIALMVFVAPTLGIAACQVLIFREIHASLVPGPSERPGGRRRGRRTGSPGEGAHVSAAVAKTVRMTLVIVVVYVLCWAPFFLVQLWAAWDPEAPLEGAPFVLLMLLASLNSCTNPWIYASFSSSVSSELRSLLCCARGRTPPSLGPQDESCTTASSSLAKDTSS

| Compound | EC50 [1] [nM] | Activity [2] | clearance [3] [mL/min/kg] | Activity [4] | fraction unbound at […] [5] | CL [6] [%] | EC50 [7] [nM] |
| --- | --- | --- | --- | --- | --- | --- | --- |
| CCNC(=O)[C@@H](CCCNC(=N)N)NC(=O)[C@@H]1CSCN1C(=O)[C@@H]1CCSCCC(=O)N[C@@H](Cc2ccc(Cl)cc2)C(=O)N[C@@H](Cc2cccs2)C(=O)N[C@@H](C(C)C)C(=O)N[C@@H](CC(N)=O)C(=O)N1 | 0.11 | inactive | 11 | Not Active | 0.08 | – | – |
| CC(C)NC(=O)[C@@H](CCCNC(=N)N)NC(=O)[C@@H]1CCCN1C(=O)[C@@H]1CSCCCC(=O)N[C@@H](Cc2ccc(Cl)cc2)C(=O)N[C@@H](Cc2cccs2)C(=O)N[C@@H](C(C)C)C(=O)N[C@@H](CC(N)=O)C(=O)N1 | 0.45 | inactive | 15 | Not Active | 0.15 | 58 | – |
| CNC(=O)[C@@H](CCCNC(=N)N)NC(=O)[C@@H]1CCCN1C(=O)[C@@H]1CSCCCC(=O)N[C@@H](Cc2ccc(Cl)cc2)C(=O)N[C@@H](Cc2cccs2)C(=O)N[C@@H](C(C)C)C(=O)N[C@@H](CC(N)=O)C(=O)N1 | 0.27 | inactive | 9.1 | Not Active | 0.18 | – | – |
| Cc1ccc(C[C@@H]2NC(=O)CCCSC[C@@H](C(=O)N3CCC[C@H]3C(=O)N[C@@H](CO)CCCNC(=N)N)NC(=O)[C@H](CC(N)=O)NC(=O)[C@H](C(C)C)NC(=O)[C@H](Cc3cccs3)NC2=O)cc1 ([Phe(4-Me)][2Thi]VNCP-X2; linker N-5 via X1) | – | – | 5.3 | Not Active | 0.32 | 30 | > 10000 |
| CC(C)[C@@H]1NC(=O)[C@H](Cc2cccs2)NC(=O)[C@H](Cc2ccc(O)cc2)NC(=O)CCCSC[C@@H](C(=O)N2CCC[C@H]2C(=O)N[C@H](CO)CCCNC(=N)N)NC(=O)[C@H](CC(N)=O)NC1=O (Y[2Thi]VNCP-X4; linker N-5 via X1) | 0.1 | – | 8.1 | Not Active | 0.85 | – | 230 |
| CC(C)[C@@H]1NC(=O)[C@H](Cc2cccs2)NC(=O)[C@H](Cc2ccc(Cl)cc2)NC(=O)CCCSC[C@@H](C(=O)N2CCC[C@H]2C(=O)N[C@H](CO)CCCNC(=N)N)NC(=O)[C@H](CC(N)=O)NC1=O ([Phe(4-Cl)][2Thi]VNCP-X4; linker N-5 via X1) | – | – | 8.1 | Not Active | 0.19 | – | > 10000 |
| CC(C)[C@@H]1NC(=O)[C@H](Cc2cccs2)NC(=O)[C@H](Cc2ccc(O)cc2)NC(=O)CCCSC[C@@H](C(=O)N2CCC[C@H]2C(=O)N[C@H](CCCNC(=N)N)C(=O)NCc2ccccc2)NC(=O)[C@H](CC(N)=O)NC1=O | 0.26 | inactive | 14 | Not Active | 0.55 | 71 | – |
| CC(C)[C@@H]1NC(=O)[C@H](Cc2ccccc2)NC(=O)[C@H](Cc2ccc(O)cc2)NC(=O)CCSSC[C@@H](C(=O)N2CCC[C@H]2C(=O)N[C@H](CCCNC(=N)N)C(=O)NCC(N)=O)NC(=O)[C@H](CC(N)=O)NC1=O ([Mpa]YFVNCP[dR]G-NH2; disulfide 1-6) | 0.05 | – | 9.6 | Not Active | 0.69 | – | – |
| CC(C)[C@@H]1NC(=O)[C@H](Cc2ccc(F)cc2)NC(=O)[C@H](Cc2ccc(Cl)cc2)NC(=O)CCCSC[C@@H](C(=O)N2CSC[C@H]2C(=O)N[C@H](CCCNC(=N)N)C(=O)NCCc2cccs2)NC(=O)[C@H](CC(N)=O)NC1=O | 0.3 | inactive | 27 | Not Active | 0.04 | 100 | – |
| CCNC(=O)[C@@H](CCCNC(=N)N)NC(=O)[C@@H]1CCCN1C(=O)[C@@H]1CCSCCC(=O)N[C@@H](Cc2ccc(Cl)cc2)C(=O)N[C@@H](Cc2cccs2)C(=O)N[C@@H](C(C)C)C(=O)N[C@@H](CC(N)=O)C(=O)N1 | 0.19 | inactive | 5.3 | Not Active | 0.1 | 67 | – |
| CCNC(=O)[C@@H](CCCNC(=N)N)NC(=O)[C@@H]1CCCN1C(=O)[C@@H]1CSSCCC(=O)N[C@@H](Cc2ccc(Cl)cc2)C(=O)N[C@@H](Cc2cccs2)C(=O)N[C@@H](C(C)C)C(=O)N[C@@H](CC(N)=O)C(=O)N1 | 0.32 | inactive | 11 | Not Active | 0.12 | 81 | – |
| CC(C)[C@@H]1NC(=O)[C@H](Cc2cccs2)NC(=O)[C@H](Cc2ccc(O)cc2)NC(=O)CCSCC[C@@H](C(=O)N2CCC[C@H]2C(=O)N[C@@H](CO)CCCNC(=N)N)NC(=O)[C@H](CC(N)=O)NC1=O (Y[2Thi]VN[hCys]P-X2; linker N-5 via X3) | 0.08 | – | 6.9 | Not Active | 0.74 | – | 160 |
| CC(C)[C@@H]1NC(=O)[C@H](Cc2ccc(F)cc2)NC(=O)[C@H](Cc2ccc(Cl)cc2)NC(=O)CCCSC[C@@H](C(=O)N2CCC[C@H]2C(=O)N[C@@H](CO)CCCNC(=N)N)NC(=O)[C@H](CC(N)=O)NC1=O ([Phe(4-Cl)][Phe(4-F)]VNCP-X2; linker N-5 via X1) | – | – | 3.8 | Not Active | 0.07 | – | > 10000 |
| CC(C)[C@@H]1NC(=O)[C@H](Cc2cccs2)NC(=O)[C@H](Cc2ccc(Cl)cc2)NC(=O)CCCSC[C@@H](C(=O)N2CCC[C@H]2C(=O)N[C@@H](CO)CCCNC(=N)N)NC(=O)[C@H](CC(N)=O)NC1=O ([Phe(4-Cl)][2Thi]VNCP-X2; linker N-5 via X1) | – | – | 4 | Not Active | 0.2 | – | > 10000 |
| CCNC(=O)[C@@H](CCCNC(=N)N)NC(=O)[C@@H]1C[C@@H](O)CN1C(=O)[C@@H]1CSCCCC(=O)N[C@@H](Cc2ccc(Cl)cc2)C(=O)N[C@@H](Cc2ccccc2)C(=O)N[C@@H](C(C)C)C(=O)N[C@@H](CC(N)=O)C(=O)N1 | 0.29 | inactive | 3.3 | Not Active | 0.09 | – | – |
| CC(C)[C@@H]1NC(=O)[C@H](Cc2cccs2)NC(=O)[C@H](Cc2ccc(Cl)cc2)NC(=O)CCSCC[C@@H](C(=O)N2CCC[C@H]2C(=O)N[C@@H](CO)CCCNC(=N)N)NC(=O)[C@H](CC(N)=O)NC1=O ([Phe(4-Cl)][2Thi]VN[hCys]P-X2; linker N-5 via X3) | – | – | 2.8 | Not Active | 0.11 | 66 | > 10000 |
| CC(C)[C@@H]1NC(=O)[C@H](Cc2cccs2)NC(=O)[C@H](Cc2ccc(Cl)cc2)NC(=O)CCCSC[C@@H](C(=O)N2CSC[C@H]2C(=O)N[C@H](CCCNC(=N)N)C(=O)NCCc2cccs2)NC(=O)[C@H](CC(N)=O)NC1=O | 0.17 | inactive | 34 | Not Active | 0.07 | 100 | – |
| CC(C)CNC(=O)[C@@H](CCCNC(=N)N)NC(=O)[C@@H]1C[C@@H](O)CN1C(=O)[C@@H]1CCSCCC(=O)N[C@@H](Cc2ccc(Cl)cc2)C(=O)N[C@@H](Cc2cccs2)C(=O)N[C@@H](C(C)C)C(=O)N[C@@H](CC(N)=O)C(=O)N1 | 0.2 | inactive | 5.9 | Not Active | 0.08 | – | – |
